In ChEMBL document CHEMBL1125632, “Synthesis and copper-dependent antimycoplasmal activity of amides and amidines derived from 2-amino-1,10-phenanthroline” (1991):
≈ marks a conversion by molar mass, not a printed value.

What was measured:
[1] = tested on: Mycoplasmoides gallisepticum; test: Minimum inhibitory concentration measured against Mycoplasma gallisepticum K514 in the absence of extra copper; assay type: functional
How it was run: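 M. gallisepticum K514 grown in modified Adler medium (peptone, yeast extract, glucose, heat-inactivated horse serum, benzylpenicillin, phenol red, pH 8.0). No added copper. Compounds dissolved in DMSO (final 1.25%) and tested as serial 2-fold dilutions in duplicate, 3 nM to 100 μM. Tubes with 3 mL medium received 1 mL fresh culture and were held 24 h at 37 °C. MIC is the lowest concentration giving no indicator colour change.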

[2] = tested on: Mycoplasmoides gallisepticum; test: Minimum inhibitory concentration measured against Mycoplasma gallisepticum K514 in the presence of extra copper; assay type: functional
How it was run: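 M. gallisepticum K514 grown in modified Adler medium (peptone, yeast extract, glucose, horse serum, benzylpenicillin, phenol red, pH 8.0) with CuSO4 at 40 μM final. Compounds in DMSO (1.25% final), serial 2-fold dilutions in duplicate over 3 nM–100 μM. 3 mL medium plus 1 mL fresh culture, incubated 24 h at 37 °C. MIC is the lowest concentration with no phenol-red colour change.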

| Molecule | MIC [1] [µM] | MIC [2] [µM] |
| --- | --- | --- |
| Cc1ccc(C(=O)Nc2ccc3ccc4cccnc4c3n2)cc1 | > 100 | 0.023 |
| O=C(Nc1ccc2ccc3cccnc3c2n1)c1ccc(Cl)cc1 | > 100 | 0.023 |
| Nc1ccc2ccc3ccc(N)nc3c2n1 | > 100 | 0.8 |
| Nc1ccc2ccc3cccnc3c2n1 | > 100 | 3.1 |
| CUPRIC SULFATE | 700 | – |
| CCCCCCCCCC(=O)Nc1ccc2ccc3cccnc3c2n1 | > 100 | 0.37 |
| O=C(Nc1ccc2ccc3cccnc3c2n1)c1ccc(Cl)c(Cl)c1 | > 100 | 0.095 |
| CCCCc1ccc2ccc3ccc(NC(=O)c4ccc(C)cc4)nc3c2n1 | > 100 | 0.37 |
| CCCCc1ccc2ccc3ccc(NC(=O)c4ccccc4)nc3c2n1 | > 100 | 0.2 |
| CCCCc1ccc2ccc3ccc(NC(=O)c4ccc(Cl)cc4)nc3c2n1 | > 100 | 0.75 |
| O=C(Nc1ccc2ccc3cccnc3c2n1)c1ccccc1 | > 100 | 0.023 |
| CCCCC(CC)C(=O)Nc1ccc2ccc3cccnc3c2n1 (configuration not stated) | > 100 | 0.23 |

Results, then the molecule that gave them:

| MIC [1] [µM] | MIC [2] [µM] | Molecule |
| --- | --- | --- |
| > 100 | 1.5 | CCCCc1ccc2ccc3ccc(NC(=O)c4ccc(Cl)c(Cl)c4)nc3c2n1 |
| > 100 | 0.2 | N=C(Nc1ccc2ccc3cccnc3c2n1)c1ccccc1 |
| > 100 | 0.2 | N=C(Nc1ccc2ccc3cccnc3c2n1)c1ccc(Cl)cc1 |
| > 100 | 0.05 | O=C(Nc1ccc2ccc3ccc(NC(=O)c4ccccc4)nc3c2n1)c1ccccc1 |
| > 100 | 0.2 | N=C(Nc1ccc2ccc3cccnc3c2n1)c1ccc(Cl)c(Cl)c1 |
| > 100 | 0.046 | COc1ccc(C(=O)Nc2ccc3ccc4cccnc4c3n2)cc1 |
| 0.1 (≈ 0.0916 µg/mL) | 0.1 | CC[C@H]1OC(=O)C[C@@H](O)[C@H](C)[C@@H](O[C@@H]2O[C@H](C)[C@@H](O[C@H]3C[C@@](C)(O)[C@@H](O)[C@H](C)O3)[C@H](N(C)C)[C@H]2O)[C@@H](CC=O)C[C@@H](C)C(=O)/C=C/C(C)=C/[C@@H]1CO[C@@H]1O[C@H](C)[C@@H](O)[C@@H](OC)[C@H]1OC [TYLOSIN] |
